The results in this text go back to ChEMBL document CHEMBL1123920, “Leukotriene D4 antagonists and 5-lipoxygenase inhibitors. Synthesis of benzoheterocyclic [(methoxyphenyl)amino]oxoalkanoic acid esters” (J Med Chem, 1987).

In general, inhibition in vivo refers to the change of the read-out against control, counted positive when it falls. By IC50 is commonly meant the point on the concentration scale where inhibition reaches its midpoint. Higher therefore signals a need for much substance. The inhibition is the change of the read-out against control, counted positive when it falls.

One test relates to Cavia porcellus. Kind of test: Ability to inhibit the Ovalbumin induced bronchospasm in guinea pig was determined in vivo at a dose of 50 mg/kg id. It is filed as functional. Conditions: route intraduodenal. The procedure, abridged:
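Guinea pigs were challenged with LTD4 or ovalbumin to induce bronchospasm, and test agent was given intraduodenally. Read-out is percent inhibition of bronchospasm. Significance uses a two-tailed Student's t test (p < 0.05). N is the number of treated animals.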

For test [1], the target named is T1, Polyunsaturated fatty acid 5-lipoxygenase (Rattus norvegicus, UniProt P12527).
T1 sequence (P12527 whole entry): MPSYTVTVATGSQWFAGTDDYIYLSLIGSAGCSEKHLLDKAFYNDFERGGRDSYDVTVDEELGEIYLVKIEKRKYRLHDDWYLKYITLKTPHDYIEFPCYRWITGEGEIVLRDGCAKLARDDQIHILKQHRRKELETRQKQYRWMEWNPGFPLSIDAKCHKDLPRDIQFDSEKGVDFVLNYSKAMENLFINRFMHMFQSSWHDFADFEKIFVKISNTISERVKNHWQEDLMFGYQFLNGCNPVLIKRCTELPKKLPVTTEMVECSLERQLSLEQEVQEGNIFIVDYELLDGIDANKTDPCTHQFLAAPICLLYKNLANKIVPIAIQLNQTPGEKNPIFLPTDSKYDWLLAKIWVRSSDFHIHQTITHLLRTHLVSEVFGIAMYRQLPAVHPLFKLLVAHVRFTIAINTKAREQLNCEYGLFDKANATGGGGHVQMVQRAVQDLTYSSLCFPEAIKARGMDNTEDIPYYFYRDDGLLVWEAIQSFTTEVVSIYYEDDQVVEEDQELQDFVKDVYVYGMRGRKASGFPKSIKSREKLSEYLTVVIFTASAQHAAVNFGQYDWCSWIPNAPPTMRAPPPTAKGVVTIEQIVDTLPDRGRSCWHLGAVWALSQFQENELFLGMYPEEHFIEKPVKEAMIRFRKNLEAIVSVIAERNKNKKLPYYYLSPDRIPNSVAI
Kind of test: (§1) Ability to inhibit Lipoxygenase in vitro was determined.

In test [2] the test system is Cysteinyl leukotriene receptor (Cavia porcellus). Briefly: Inhibition of LTD4 induced bronchospasm in guinea pig was determined in at 50 mg/kg i.d.
For test [3], the species on record is Rattus norvegicus. Briefly: Tested for metabolic activation counted as mean number of revertants in strains TA98, TA100, TA1535, and TA1538, three plates per treatment at 0.05 mg per plate, with activation provided by S-9 rat liver homogenates in Ames test. It counts as functional, organism-based. For orientation: In the Ames test, an excess of revertant colonies over the control signals mutagenicity.

The species entered for test [4] is Rattus norvegicus. Briefly: Tested for metabolic activation counted as mean number of revertants in strains TA98, TA100, TA1535, and TA1538, three plates per treatment at 0.05 mg per plate, without activation in the absence of S-9 rat liver homogenates in Ames test. It is filed as functional, organism-based.
The species entered for test [5] is Rattus norvegicus. Briefly: Tested for metabolic activation counted as mean number of revertants in strains TA98, TA100, TA1535, and TA1538, three plates per treatment at 1.5 mg per plate, without activation in the absence of S-9 rat liver homogenates in Ames test. It counts as functional, organism-based.
The species named for test [6] is Rattus norvegicus. Briefly: Tested for metabolic activation counted as mean number of revertants in strains TA98, TA100, TA1535, and TA1538, three plates per treatment at 1.5 mg per plate, with activation provided by S-9 rat liver homogenates in Ames test. It counts as functional, organism-based.
The species entered for test [7] is Rattus norvegicus. Kind of test: Tested for metabolic activation counted as mean number of revertants in strains TA98, TA100, TA1535, and TA1538, three plates per treatment at 5.0 mg per plate, without activation in the absence of S-9 rat liver homogenates in Ames test. It counts as functional, organism-based.
The species named for test [8] is Rattus norvegicus. Kind of test: Tested for metabolic activation counted as mean number of revertants in strains TA98, TA100, TA1535, and TA1538, three plates per treatment at 5.0 mg per plate, with activation provided by S-9 rat liver homogenates in Ames test. It counts as functional, organism-based.
Test [9] is filed under the species Rattus norvegicus. Briefly: Tested for metabolic activation counted as mean number of revertants in strains TA98, TA100, TA1535, and TA1538, three plates per treatment at 0.15 mg per plate, with activation provided by S-9 rat liver homogenates in Ames test. It counts as functional, organism-based.
The species named for test [10] is Rattus norvegicus. Kind of test: Tested for metabolic activation counted as mean number of revertants in strains TA98, TA100, TA1535, and TA1538, three plates per treatment at 0.15 mg per plate, without activation in the absence of S-9 rat liver homogenates in Ames test. It counts as functional, organism-based.
The species named for test [11] is Rattus norvegicus. Briefly: Tested for metabolic activation counted as mean number of revertants in strains TA98, TA100, TA1535, and TA1538, three plates per treatment at 0.5 mg per plate, with activation provided by S-9 rat liver homogenates in Ames test. It counts as functional, organism-based.
Test [12] deals with T2, Polyunsaturated fatty acid 5-lipoxygenase (Rattus norvegicus) (UniProt P12527).
T2 sequence (whole entry): T1 sequence (P12527 whole entry)
Briefly: Ability to inhibit Lipoxygenase in vitro was determined; NA is <50% inhibition at 100 uM. The procedure, abridged: (§2)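 Source is rat polymorphonuclear leukocyte (PMN) 5-lipoxygenase. IC50 values come from nonlinear regression analysis, significant at p < 0.05.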

Test [13] is filed under the species Rattus norvegicus. Briefly: Tested for metabolic activation counted as mean number of revertants in strains TA98, TA100, TA1535, and TA1538, three plates per treatment at 0.02 mg per plate, without activation in the absence of S-9 rat liver homogenates in Ames test. It counts as functional, organism-based.
Test [14] is filed under the species Rattus norvegicus. Briefly: Tested for metabolic activation counted as mean number of revertants in strains TA98, TA100, TA1535, and TA1538, three plates per treatment at 0.06 mg per plate, without activation in the absence of S-9 rat liver homogenates in Ames test. It is filed as functional, organism-based.
For test [15], the species on record is Rattus norvegicus. Kind of test: Tested for metabolic activation counted as mean number of revertants in strains TA98, TA100, TA1535, and TA1538, three plates per treatment at 0.6 mg per plate, without activation in the absence of S-9 rat liver homogenates in Ames test. It counts as functional, organism-based.
Test [16] is filed under the species Rattus norvegicus. Kind of test: Tested for metabolic activation counted as mean number of revertants in strains TA98, TA100, TA1535, and TA1538, three plates per treatment at 2.0 mg per plate, with activation provided by S-9 rat liver homogenates in Ames test. It is filed as functional, organism-based.
The species entered for test [17] is Rattus norvegicus. Kind of test: Tested for metabolic activation counted as mean number of revertants in strains TA98, TA100, TA1535, and TA1538, three plates per treatment at 2.0 mg per plate, without activation in the absence of S-9 rat liver homogenates in Ames test. It is filed as functional, organism-based.
For test [18], the species on record is Rattus norvegicus. Briefly: Tested for metabolic activation counted as mean number of revertants in three plates per treatment at 0.06 mg per plate, with activation provided by S-9 rat liver homogenates in Ames test. It is filed as functional, organism-based.
The species named for test [19] is Rattus norvegicus. Briefly: Tested for metabolic activation counted as mean number of revertants in strains TA98, TA100, TA1535, and TA1538, three plates per treatment at 0.2 mg per plate, with activation provided by S-9 rat liver in Ames test. It counts as functional.
Test [20] is filed under the species Rattus norvegicus. Kind of test: Tested for metabolic activation counted as mean number of revertants in strains TA98, TA100, TA1535, and TA1538, three plates per treatment at 0.2 mg per plate, without activation in the absence of S-9 rat liver homogenates in Ames test. It is filed as functional, organism-based.
For test [21], the species on record is Rattus norvegicus. Kind of test: Tested for metabolic activation counted as mean number of revertants in strains TA98, TA100, TA1535, and TA1538, three plates per treatment at 0.6 mg per plate, with activation provided by S-9 rat liver in Ames test. It is filed as functional.
The species named for test [22] is Rattus norvegicus. Kind of test: Tested for metabolic activation counted as mean number of revertants in three plates per treatment at 0.02 mg per plate, with activation provided by S-9 rat liver homogenates in Ames test. It counts as functional, organism-based.
Test [23] deals with T1, Polyunsaturated fatty acid 5-lipoxygenase. The description is as §1. The procedure, abridged:
as §2
The source holds these as a separate data set.

For the compound `COC(=O)CCC(=O)N(C)c1cccc(OCc2nc3ccccc3s2)c1`, in the test on Cavia porcellus, the inhibition in vivo at 50 mg/kg worked out at 19%. Also, the IC50 in [1] was determined as 21 µM.

Take `COC(=O)CCC(=O)N(O)c1cccc(OCc2nc3ccccc3s2)c1`: the inhibition in vivo at 50 mg/kg in the test with Cavia porcellus stood at 6%. In test [1], half-maximal inhibition (IC50) was put at 0.36 µM. Moreover, the inhibition in test [2] is 79%.

Turning to `COC(=O)CCC(=O)Nc1cccc(OCc2ccc3ccccc3n2)c1`, the inhibition in vivo at 50 mg/kg in the test with Cavia porcellus is 43%. Moreover, the Mean no. of revertants in the test listed under Rattus norvegicus [3] turned out to be 15; in the test listed under Rattus norvegicus [4], 24; in the test filed under Rattus norvegicus [5] it was 2930; in the test filed under Rattus norvegicus [6], 2770; in the test filed under Rattus norvegicus [7], 2260; in the test filed under Rattus norvegicus [8], 2880. Further, the Mean no. of revertants in the test filed under Rattus norvegicus [9] came to 15; in the test filed under Rattus norvegicus [10] it was 25; in the test filed under Rattus norvegicus [11] it was 566.

Consider `COC(=O)CCC(=O)Nc1cccc(OCc2ccccn2)c1`, for which, in test [12], the inhibition is less than 50%.

In the case of `COC(=O)C1CC(=O)N(c2cccc(OCc3ccc4ccccc4n3)c2)C1` (stereo not given), the inhibition in vivo at 50 mg/kg with Cavia porcellus was 29%. Also, the Mean no. of revertants in the test filed under Rattus norvegicus [13] came to 10; in the test listed under Rattus norvegicus [14], 13; in the test listed under Rattus norvegicus [15], 421; in the test filed under Rattus norvegicus [16], 84; in the test filed under Rattus norvegicus [17], 475; in the test filed under Rattus norvegicus [18], 10. For the same compound, the “Mean no. of revertants” value in the test filed under Rattus norvegicus [19] stood at 10; in the test listed under Rattus norvegicus [20], 16; in the test listed under Rattus norvegicus [21], 15; in the test filed under Rattus norvegicus [22], 12. The same compound showed a 50% inhibitory concentration (IC50) in test [1] of 19.1 µM.

The compound `COC(=O)C1CC(=O)N(c2cccc(OCc3nc4ccccc4n3C)c2)C1` (stereo not given) showed an inhibition in [12] of less than 50%.

On to `COC(=O)C1CC(=O)N(c2cccc(OCc3nc4ccccc4o3)c2)C1` (stereo not given), for which the IC50 in test [1] was 30 µM.

`COC(=O)CCC(=O)Nc1cccc(OCc2nc3ccccc3o2)c1`: the inhibition in vivo at 50 mg/kg in the test on Cavia porcellus is -65%. Besides, in [23], the IC50 stood at 69.7 µM.

As to `CCCc1c(OCCCCc2nnn[nH]2)ccc(C(C)=O)c1O` [TOMELUKAST], in the test with Cavia porcellus, the inhibition in vivo at 50 mg/kg stood at 79.7%. Further, the 50% inhibitory concentration (IC50) in test [1] was 18.9 µM.

Take `COC(=O)CCC(=O)Nc1cccc(OCc2cc3ccccc3o2)c1`: the inhibition in vivo at 50 mg/kg in the test on Cavia porcellus was determined as 12%. For the same compound, in test [1], the IC50 is 17.9 µM.

Turning to `COC(=O)CC(=O)Nc1cccc(OCc2nc3ccccc3s2)c1`, the inhibition in vivo at 50 mg/kg with Cavia porcellus is 58%. Moreover, inhibition in test [23] was half-maximal at 17 µM (IC50).

Take `COC(=O)CCC(=O)Nc1cccc(Oc2nc3ccccc3s2)c1`: the inhibition in vivo at 50 mg/kg in the test with Cavia porcellus was determined as 7%. In addition, it took 27.1 µM to reach half-maximal inhibition in [1] (IC50).
